Activity calls are given as the source filed them. The calls are words filed in the database; no cut-off is given here.
Tests used:
Rattus norvegicus [1] = test: Increase of extracellular dopamine level in CD rat nucleus accumbens at 3 mg/kg, ip measured up to 180 mins by microdialysis method; format: functional, organism-based; parameters: dose 3 mg/kg
Outline: (§1)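 Probes of 2 or 4 mm were perfused with artificial CSF at 1.1 μL/min for 2 h, then dosing was 3 mg/kg ip. Dialysate was collected every 20 min into oxalic acid. NE, DA and 5-HT were measured by HPLC with electrochemical detection and expressed as percent of the mean of three basal samples.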

Rattus norvegicus [2] = test: Increase of extracellular norepinephrine level in CD rat medial prefrontal cortex at 3 mg/kg, ip measured up to 180 mins by microdialysis method; format: functional, organism-based; parameters: dose 3 mg/kg; outline: as §1
Rattus norvegicus [3] = test: Increase of extracellular dopamine level in CD rat medial prefrontal cortex at 3 mg/kg, ip measured up to 180 mins by microdialysis method; format: functional, organism-based; parameters: dose 3 mg/kg; outline: as §1
Mus musculus [4] = test: Antidepressant like activity in mouse assessed as reduction of immobility time at 3 to 30 mg/kg, po administered 2 hrs before test measured during final 4 mins of the 6 mins session by forced swimming test; format: functional, organism-based
Rattus norvegicus [5] = test: Increase of extracellular norepinephrine level in CD rat nucleus accumbens at 3 mg/kg, ip measured up to 180 mins by microdialysis method; format: functional, organism-based; parameters: dose 3 mg/kg; outline: as §1
Mus musculus [6] = test: Potentiation of 5-hydroxytryptophan-induced stereotypic behavior in po dosed mouse administered 2 hrs before 5-hydroxytryptophan challenge measured for 30 mins; format: functional, organism-based
Outline: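 Mice got oral drug 120 min before an ip 5-HTP challenge (100 mg/kg), then sat singly in a perspex box for scoring of stereotyped behaviour. Oral doses were 3, 10 and 30 mg/kg.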

Rattus norvegicus [7] = test: Increase of extracellular serotonin level in CD rat medial […] at 3 mg/kg, ip measured up to 180 mins by microdialysis method; format: functional, organism-based; parameters: dose 3 mg/kg; outline: as §1
Rattus norvegicus [8] = test: Increase of extracellular serotonin level in CD rat nucleus accumbens at 3 mg/kg, ip measured up to 180 mins by microdialysis method; format: functional, organism-based; parameters: dose 3 mg/kg; outline: as §1
Mus musculus [9] = test: Potentiation of 5-hydroxytryptophan-induced stereotypic behavior in mouse at 10 mg/kg, po administered 2 hrs before 5-hydroxytryptophan challenge measured for 30 mins; format: functional, organism-based; parameters: dose 10 mg/kg
Outline: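 Mice were dosed orally at 3, 10 or 30 mg/kg 120 min before an ip injection of 5-HTP (100 mg/kg). Each mouse was then placed alone in a perspex box, and 5-HTP-induced stereotyped behaviour was assessed.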

[10] = biological target: Sodium-dependent serotonin transporter (Homo sapiens, UniProt P31645); test: Displacement of [N-methyl-3H]citalopram from human recombinant SERT expressed in pig LLCPK cells after 2 hrs by liquid scintillation counting; format: cell-based
[11] = biological target: Sodium-dependent dopamine transporter (Homo sapiens, UniProt Q01959); test: Displacement of [N-methyl-3H]WIN-35428 from human recombinant DAT expressed in pig LLCPK cells after 2 hrs by liquid scintillation counting; format: cell-based
[12] = biological target: Sodium-dependent noradrenaline transporter (Homo sapiens, UniProt P23975); test: Displacement of [N-methyl-3H]nisoxetine from human recombinant NET expressed in pig LLCPK cells after 2 hrs by liquid scintillation counting; format: cell-based
Cytochrome P450 2C9 = Cytochrome P450 2C9 (Homo sapiens, UniProt P11712); test: Inhibition of human CYP2C9 after 10 mins; format: ADME
Outline: (§2)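 Recombinant human CYP bactosomes (0.1 mg/mL) were pre-incubated 10 min at 37 °C in 50 mM phosphate pH 7.4 with compound (0.1–10 μM) and a fluorogenic substrate. Substrates: ethoxyresorufin 0.5 μM (1A2), FCA 50 μM (2C9), BMC 10 μM (2C19), MMC 10 μM (2D6), DEF 1 μM or 7-BQ 25 μM (3A4). Adding an NADPH-regenerating system started the reaction, and metabolite fluorescence was read over 10 min. The IC50 came from rate as percent of control; miconazole served as positive control, with triplicates.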

Liver microsomes [13] = test: Intrinsic clearance in rat liver microsomes assessed per gram of protein at 0.5 uM after 30 mins; format: ADME, Microsome; settings: 0.5 h
Outline: (§3)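 Compound at 0.5 μM with liver microsomes (0.5 mg protein/mL) in 50 mM phosphate pH 7.4 at 37 °C, started with NADPH. Samples at 0, 3, 6, 9, 15 and 30 min were quenched in acetonitrile and analysed by HPLC-MS/MS. Cli came from the first-order elimination constant, scaled assuming 52.5 mg microsomal protein/g.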

Cytochrome P450 2D6 = Cytochrome P450 2D6 (Homo sapiens, UniProt P10635); test: Inhibition of human CYP2D6 after 10 mins; format: ADME; outline: as §2
Liver microsomes [14] = test: Intrinsic clearance in human liver microsomes assessed per gram of protein at 0.5 uM after 30 mins; format: ADME, Microsome; settings: 0.5 h; outline: as §3
Cytochrome P450 1A2 = biological target: T1, Cytochrome P450 1A2 (Homo sapiens, UniProt P05177); test: Inhibition of human CYP1A2 after 10 mins; format: ADME; outline: as §2
T1 sequence (P05177 whole entry): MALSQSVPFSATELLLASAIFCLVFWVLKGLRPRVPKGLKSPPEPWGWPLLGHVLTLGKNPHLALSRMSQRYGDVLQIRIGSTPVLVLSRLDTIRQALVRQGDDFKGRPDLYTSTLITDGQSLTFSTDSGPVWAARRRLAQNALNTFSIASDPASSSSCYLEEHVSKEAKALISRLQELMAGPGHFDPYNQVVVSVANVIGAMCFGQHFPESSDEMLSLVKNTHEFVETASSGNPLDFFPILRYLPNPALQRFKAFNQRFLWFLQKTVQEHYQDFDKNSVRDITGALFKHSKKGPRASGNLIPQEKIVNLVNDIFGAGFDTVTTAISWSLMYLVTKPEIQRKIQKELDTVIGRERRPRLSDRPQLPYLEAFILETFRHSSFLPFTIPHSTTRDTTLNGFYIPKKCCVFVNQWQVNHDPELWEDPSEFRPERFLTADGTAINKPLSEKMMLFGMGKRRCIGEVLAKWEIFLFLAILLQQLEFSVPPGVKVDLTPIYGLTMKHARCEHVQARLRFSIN

Cytochrome P450 2C19 = Cytochrome P450 2C19 (Homo sapiens, UniProt P33261); test: Inhibition of human CYP2C19 after 10 mins; format: ADME; outline: as §2
Cytochrome P450 3A4 = Cytochrome P450 3A4 (Homo sapiens, UniProt P08684); test: Inhibition of human CYP3A4 after 10 mins; format: ADME; outline: as §2
Chain of Cytochrome P450 3A4 (P08684 whole entry): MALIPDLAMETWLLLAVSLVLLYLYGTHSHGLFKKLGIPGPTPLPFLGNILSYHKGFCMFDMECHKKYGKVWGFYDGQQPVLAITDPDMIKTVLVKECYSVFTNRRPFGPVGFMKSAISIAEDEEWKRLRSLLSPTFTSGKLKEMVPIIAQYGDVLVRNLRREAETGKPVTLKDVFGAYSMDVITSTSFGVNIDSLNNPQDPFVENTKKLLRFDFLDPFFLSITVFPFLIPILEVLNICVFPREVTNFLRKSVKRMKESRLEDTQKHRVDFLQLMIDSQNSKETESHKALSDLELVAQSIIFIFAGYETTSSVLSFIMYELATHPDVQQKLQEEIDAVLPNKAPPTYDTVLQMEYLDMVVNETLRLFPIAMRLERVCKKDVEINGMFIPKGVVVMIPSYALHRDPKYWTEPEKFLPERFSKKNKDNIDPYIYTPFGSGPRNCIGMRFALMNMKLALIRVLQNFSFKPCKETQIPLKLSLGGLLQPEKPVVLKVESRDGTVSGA

Chain of Cytochrome P450 2C9 (P11712 whole entry): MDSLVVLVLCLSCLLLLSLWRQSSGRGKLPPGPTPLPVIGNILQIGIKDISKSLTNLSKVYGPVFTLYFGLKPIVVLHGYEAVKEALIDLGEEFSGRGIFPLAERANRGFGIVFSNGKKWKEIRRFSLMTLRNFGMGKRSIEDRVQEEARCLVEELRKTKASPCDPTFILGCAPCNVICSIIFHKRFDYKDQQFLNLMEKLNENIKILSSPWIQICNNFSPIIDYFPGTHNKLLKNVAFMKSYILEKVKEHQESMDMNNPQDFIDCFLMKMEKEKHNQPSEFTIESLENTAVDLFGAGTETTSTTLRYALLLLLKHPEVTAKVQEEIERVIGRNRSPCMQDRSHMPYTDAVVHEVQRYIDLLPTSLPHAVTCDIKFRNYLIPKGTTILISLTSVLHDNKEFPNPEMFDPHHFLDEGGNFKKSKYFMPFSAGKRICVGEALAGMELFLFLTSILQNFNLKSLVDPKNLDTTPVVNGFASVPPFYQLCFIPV
Chain of Sodium-dependent serotonin transporter (P31645 whole entry): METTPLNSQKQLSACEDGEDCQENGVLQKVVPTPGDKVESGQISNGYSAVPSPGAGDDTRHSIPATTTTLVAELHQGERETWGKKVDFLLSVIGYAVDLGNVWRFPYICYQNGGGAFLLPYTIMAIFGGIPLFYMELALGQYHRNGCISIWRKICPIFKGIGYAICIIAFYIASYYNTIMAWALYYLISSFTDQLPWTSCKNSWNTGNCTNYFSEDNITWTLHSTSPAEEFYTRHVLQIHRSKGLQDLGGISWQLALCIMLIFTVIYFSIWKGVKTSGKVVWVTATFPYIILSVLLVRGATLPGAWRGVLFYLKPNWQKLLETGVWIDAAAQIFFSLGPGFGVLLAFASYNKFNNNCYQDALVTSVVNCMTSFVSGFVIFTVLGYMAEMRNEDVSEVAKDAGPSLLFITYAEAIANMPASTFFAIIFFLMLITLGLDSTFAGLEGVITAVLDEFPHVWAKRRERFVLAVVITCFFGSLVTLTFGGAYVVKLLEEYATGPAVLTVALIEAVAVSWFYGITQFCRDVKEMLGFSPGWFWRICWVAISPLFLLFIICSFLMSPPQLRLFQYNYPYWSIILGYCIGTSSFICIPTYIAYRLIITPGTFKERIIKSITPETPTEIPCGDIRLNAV
Chain of Cytochrome P450 2D6 (P10635 whole entry): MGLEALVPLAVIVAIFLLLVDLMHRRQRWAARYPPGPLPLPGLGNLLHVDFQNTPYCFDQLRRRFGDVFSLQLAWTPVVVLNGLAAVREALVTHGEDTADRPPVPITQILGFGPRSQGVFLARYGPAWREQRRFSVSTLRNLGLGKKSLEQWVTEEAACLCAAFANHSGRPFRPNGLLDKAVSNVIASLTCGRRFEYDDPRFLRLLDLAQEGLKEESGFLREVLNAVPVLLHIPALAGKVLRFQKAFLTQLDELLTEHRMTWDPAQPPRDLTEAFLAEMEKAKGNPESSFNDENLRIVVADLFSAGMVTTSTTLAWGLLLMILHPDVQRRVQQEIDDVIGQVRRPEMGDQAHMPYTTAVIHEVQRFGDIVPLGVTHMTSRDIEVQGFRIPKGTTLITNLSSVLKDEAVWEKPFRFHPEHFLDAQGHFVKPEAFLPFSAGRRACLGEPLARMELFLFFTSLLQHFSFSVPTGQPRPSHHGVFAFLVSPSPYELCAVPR
Chain of Cytochrome P450 2C19 (P33261 whole entry): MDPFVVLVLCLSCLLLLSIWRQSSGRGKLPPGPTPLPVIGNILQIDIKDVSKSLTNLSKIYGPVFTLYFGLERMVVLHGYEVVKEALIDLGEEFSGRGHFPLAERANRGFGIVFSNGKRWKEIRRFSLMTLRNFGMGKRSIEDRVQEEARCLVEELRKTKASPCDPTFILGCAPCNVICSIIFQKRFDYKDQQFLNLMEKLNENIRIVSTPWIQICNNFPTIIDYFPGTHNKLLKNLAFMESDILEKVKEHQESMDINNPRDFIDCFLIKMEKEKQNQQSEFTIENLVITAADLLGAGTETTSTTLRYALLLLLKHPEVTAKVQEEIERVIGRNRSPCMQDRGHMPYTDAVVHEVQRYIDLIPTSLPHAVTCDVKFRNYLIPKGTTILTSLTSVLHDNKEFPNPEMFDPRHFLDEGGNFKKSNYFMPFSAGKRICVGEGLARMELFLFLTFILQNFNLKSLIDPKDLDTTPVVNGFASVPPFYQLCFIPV
Chain of Sodium-dependent noradrenaline transporter (P23975 whole entry): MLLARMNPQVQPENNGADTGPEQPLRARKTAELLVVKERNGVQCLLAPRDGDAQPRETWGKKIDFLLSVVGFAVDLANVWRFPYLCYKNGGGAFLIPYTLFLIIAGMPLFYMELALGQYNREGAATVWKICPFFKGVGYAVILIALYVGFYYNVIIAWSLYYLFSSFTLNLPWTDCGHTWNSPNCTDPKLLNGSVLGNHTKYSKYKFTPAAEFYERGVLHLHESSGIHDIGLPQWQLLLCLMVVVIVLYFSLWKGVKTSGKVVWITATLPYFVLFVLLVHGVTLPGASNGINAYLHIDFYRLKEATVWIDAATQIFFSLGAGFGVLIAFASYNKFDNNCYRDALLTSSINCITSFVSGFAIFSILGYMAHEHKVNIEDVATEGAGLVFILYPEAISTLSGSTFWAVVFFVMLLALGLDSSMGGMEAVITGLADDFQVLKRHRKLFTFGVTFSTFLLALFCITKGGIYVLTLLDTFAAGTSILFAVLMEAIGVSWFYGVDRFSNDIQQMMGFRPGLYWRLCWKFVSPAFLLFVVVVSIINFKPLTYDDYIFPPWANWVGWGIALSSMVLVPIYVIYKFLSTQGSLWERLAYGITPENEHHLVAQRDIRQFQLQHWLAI
Chain of Sodium-dependent dopamine transporter (Q01959 whole entry): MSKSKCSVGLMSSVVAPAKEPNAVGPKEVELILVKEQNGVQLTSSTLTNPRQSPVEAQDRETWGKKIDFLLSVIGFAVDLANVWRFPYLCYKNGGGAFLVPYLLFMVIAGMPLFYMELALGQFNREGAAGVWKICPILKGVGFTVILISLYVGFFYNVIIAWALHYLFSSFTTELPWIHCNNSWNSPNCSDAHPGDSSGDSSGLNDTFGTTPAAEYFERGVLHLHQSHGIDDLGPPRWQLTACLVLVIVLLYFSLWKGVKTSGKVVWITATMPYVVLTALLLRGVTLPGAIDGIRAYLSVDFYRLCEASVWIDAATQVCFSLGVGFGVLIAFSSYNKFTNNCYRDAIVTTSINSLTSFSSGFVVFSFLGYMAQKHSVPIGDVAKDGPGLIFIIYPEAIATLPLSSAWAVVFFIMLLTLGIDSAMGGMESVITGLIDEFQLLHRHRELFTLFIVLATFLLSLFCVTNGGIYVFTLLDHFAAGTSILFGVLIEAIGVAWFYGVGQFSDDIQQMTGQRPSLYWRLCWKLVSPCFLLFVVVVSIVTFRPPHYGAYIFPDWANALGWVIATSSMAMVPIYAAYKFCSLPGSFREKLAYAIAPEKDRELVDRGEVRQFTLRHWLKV

Compound | Ki [10] [µM] | Ki [11] [µM] | Ki [12] [µM] | also measured
COC[C@@]12CNCC[C@]1(c1ccc(Cl)c(Cl)c1)C2 (relative stereo; 17) | – | – | – | Activity (Rattus norvegicus [1]): Active; Activity (Rattus norvegicus [2]): Active; Activity (Rattus norvegicus [3]): Active; Activity (Mus musculus [4]): Active; Activity (Rattus norvegicus [5]): Active; Activity (Mus musculus [6]): Dose-dependent effect; Activity (Rattus norvegicus [7]): Active; Activity (Rattus norvegicus [8]): Active
CN(C)CCCC1(c2ccc(F)cc2)OCc2cc(C#N)ccc21 (stereo not drawn) | – | – | – | Activity (Mus musculus [9]): Active
COC[C@@]12CNCC[C@]1(c1ccc(Cl)c(Cl)c1)C2 (relative stereo; 18) [GSK1360707] | 0.02 | 0.1 | 0.126 | IC50 (Cytochrome P450 2C9): 10 µM; CL (Liver microsomes [13]): 1.8 mL/min/g; IC50 (Cytochrome P450 2D6): 3 µM; CL (Liver microsomes [14]): 1.4 mL/min/g; IC50 (Cytochrome P450 1A2): 10 µM; IC50 (Cytochrome P450 2C19): 10 µM; IC50 (Cytochrome P450 3A4): 10 µM
C=CCC(OC)[C@]12CNCC[C@]1(c1ccc(Cl)c(Cl)c1)C2 (mixture of isomers; form 1) [6-(3,4-DICHLOROPHENYL)-1-[1-(METHYLOXY)-3-BUTEN-1-YL]-3-AZABICYCLO[4.1.0]HEPTANE (DIASTEREOMERIC MIX)] | 0.000126 | 0.00126 | 0.001 | IC50 (Cytochrome P450 2C9): 3 µM; IC50 (Cytochrome P450 2D6): 3 µM; IC50 (Cytochrome P450 1A2): 3 µM; IC50 (Cytochrome P450 2C19): 3 µM; IC50 (Cytochrome P450 3A4): 3 µM
COC[C@@]12CCNC[C@]1(c1ccc(Cl)c(Cl)c1)C2 (racemic) [RAC-1-(3,4-DICHLOROPHENYL)-6-(METHOXYMETHYL)-2-AZABICYCLO[4.1.0]HEPTANE (ENANTIOMERS)] | 0.0316 | 0.126 | 0.2 | CL (Liver microsomes [13]): 1.8 mL/min/g; CL (Liver microsomes [14]): 1.4 mL/min/g
Clc1ccc([C@]23CNCC[C@H]2C3)cc1Cl (racemic) [1-PHENYL-3-AZABICYCLO[4.1.0]HEPTANE (STRUCTURAL MIX)] | 0.126 | 0.0794 | 0.158 | –
COC[C@@]12CN(C(C)C)CC[C@]1(c1ccc(Cl)c(Cl)c1)C2 | 0.631 | 1.26 | 5.01 | –
COC[C@@]12CN[C@@H](C)C[C@]1(c1ccc(Cl)c(Cl)c1)C2 (racemic) | 0.00794 | 0.0398 | 0.0501 | –
COC[C@@]12CNC[C@@H](F)[C@]1(c1ccc(Cl)c(Cl)c1)C2 (racemic) | 0.00398 | 0.1 | 0.0501 | –
COC[C@@]12CNCC[C@]1(c1ccc(Cl)c(Cl)c1)C2 (racemic) [GSK1360707] | 0.00158 | 0.0251 | 0.0126 | IC50 (Cytochrome P450 2C9): 10 µM; IC50 (Cytochrome P450 2D6): 3 µM; IC50 (Cytochrome P450 1A2): 10 µM; IC50 (Cytochrome P450 2C19): 10 µM; IC50 (Cytochrome P450 3A4): 10 µM
COC[C@@]12CNCC[C@]1(c1ccc(OC(F)(F)F)cc1)C2 (racemic) | 0.00316 | 7.94 | 3.16 | –
COC[C@@]12CNCC[C@]1(c1ccc3ccccc3c1)C2 (single isomer, unassigned; 27) [1-(METHOXYMETHYL)-6-(NAPHTHALEN-2-YL)-3-AZABICYCLO[4.1.0]HEPTANE (ENANTIOMERIC MIX)] | 0.001 | 0.1 | 0.0398 | –
Clc1ccc([C@@H]2CCNC[C@@]23CCCOC3)cc1Cl | 0.000316 | 0.0126 | 0.00398 | –
Clc1ccc([C@]23CCNC[C@@]2(COCC2CC2)C3)cc1Cl (relative stereo; 34) [1-((CYCLOPROPYLMETHOXY)METHYL)-6-(3,4-DICHLOROPHENYL)-3-AZABICYCLO[4.1.0]HEPTANE (ENANTIOMERIC MIX)] | 0.000398 | 0.00316 | 0.02 | –
COC[C@@]12CNCC[C@]1(c1ccc(C(F)(F)F)c(Cl)c1)C2 (racemic) | 0.0158 | 1.58 | 0.126 | –
Clc1ccc([C@@]23CCNC[C@@H]2C3)cc1Cl (relative stereo) [RAC-1-(3,4-DICHLO ROPHENYL)-3-AZABICYCLO[4.1.0]HEPTANE (ENANTIOMERS)] | 0.0398 | 0.0501 | 0.251 | –
FC(F)(F)COC[C@@]12CNCC[C@]1(c1ccc(Cl)c(Cl)c1)C2 (racemic) | 0.00631 | 0.0398 | 0.0794 | –
COC[C@@]12CNCC[C@]1(c1ccc3ccccc3c1)C2 (single isomer, unassigned; 28) [1-(METHOXYMETHYL)-6-(NAPHTHALEN-2-YL)-3-AZABICYCLO[4.1.0]HEPTANE (ENANTIOMERIC MIX)] | 0.000126 | 0.0126 | 0.01 | IC50 (Cytochrome P450 2C9): 8 µM; CL (Liver microsomes [13]): 17 mL/min/g; IC50 (Cytochrome P450 2D6): 8 µM; CL (Liver microsomes [14]): 1.2 mL/min/g; IC50 (Cytochrome P450 1A2): 8 µM; IC50 (Cytochrome P450 2C19): 8 µM; IC50 (Cytochrome P450 3A4): 8 µM

— ChEMBL document CHEMBL1177725, “6-(3,4-dichlorophenyl)-1-[(methyloxy)methyl]-3-azabicyclo[4.1.0]heptane: a new potent and selective triple reuptake inhibitor” (J Med Chem, 2010)
